Values after ≈ are worked out from the molar mass of the structure shown. Active and inactive are the calls of the source. The rule behind the calls is not given here.
Assays:
Candida albicans [1] = assay: Antifungal activity against Candida albicans isolate 17 grown in RPMI 1640 medium incubated for 24 hrs by microdilution method; assay type: functional; details: isolate 17, 24 h
Summary of the method: (§1)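 C. albicans standard strain SC5314 and clinical isolates g5 and 17# tested by broth microdilution in YNB or RPMI 1640 medium. Plates incubated at 35 °C for up to 72 h, with visual readings taken at 24 h. MIC taken as the lowest concentration preventing visible growth.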

Ceratobasidium cereale [2] = assay: Antifungal activity against Rhizoctonia cerealis assessed as reduction in growth at 50 mg/l by mycelium growth rate method relative to control; assay type: functional
Summary of the method: (§2)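 Mycelium growth rate method against S. sclerotiorum, P. capsici, P. piricola, R. cerealis, W. anthracnose and R. bakanae. Each compound tested at 50 mg/L, with chlorothalonil and PTB as controls. Relative inhibitory ratio (%) calculated from mycelial growth.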

Candida albicans [3] = assay: Antifungal activity against Candida albicans SC5314 grown in RPMI 1640 medium incubated for 24 hrs by microdilution method; assay type: functional; details: SC5314, 24 h; summary of the method: as §1
Candida albicans [4] = assay: Inhibition of Candida albicans AHAS catalytic subunit at 10 uM using pyruvate as substrate measured after 30 mins by colorimetric method relative to control
Summary of the method: (§3)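 Colorimetric assay in 50 mM potassium phosphate pH 7.0 with 50 mM pyruvate, 1 mM thiamine diphosphate, 10 mM MgCl2 and 10 μM FAD. Incubated 30 min at 37 °C for plant AHAS and 30 °C for fungal AHAS. Acetolactate formed was then quantified.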

Candida albicans [5] = assay: Inhibition of Candida albicans AHAS catalytic subunit at 100 uM using pyruvate as substrate measured after 30 mins by colorimetric method relative to control; summary of the method: as §3
Candida albicans [6] = assay: Antifungal activity against Candida albicans isolate g5 grown in RPMI 1640 medium incubated for 24 hrs by microdilution method; assay type: functional; details: isolate g5, 24 h; summary of the method: as §1
Candida albicans [7] = assay: Antifungal activity against Candida albicans SC5314 grown in YNB medium incubated for 24 hrs by microdilution method; assay type: functional; details: SC5314, 24 h; summary of the method: as §1
Candida albicans [8] = assay: Antifungal activity against Candida albicans isolate 17 grown in YNB medium incubated for 24 hrs by microdilution method; assay type: functional; details: isolate 17, 24 h; summary of the method: as §1
Candida albicans [9] = assay: Antifungal activity against Candida albicans isolate g5 grown in YNB medium incubated for 24 hrs by microdilution method; assay type: functional; details: isolate g5, 24 h; summary of the method: as §1
Arabidopsis thaliana [10] = assay: Inhibition of Arabidopsis thaliana AHAS catalytic subunit using pyruvate as substrate at 100 uM measured after 30 mins by colorimetric method relative to control; summary of the method: as §3
Arabidopsis thaliana [11] = assay: Inhibition of Arabidopsis thaliana AHAS catalytic subunit using pyruvate as substrate at 10 uM measured after 30 mins by colorimetric method relative to control; summary of the method: as §3
[12] = test system: Brassica rapa subsp. oleifera; assay: Herbicidal activity against Brassica campestris L assessed as inhibition of rape root growth at 100 mg/l root growth incubated for 48 hrs relative to control; assay type: functional
Summary of the method: (§4)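 Rape seeds soaked in distilled water for 4 h, then placed on filter paper wetted with inhibitor solution, 15 seeds per 6-cm dish. Germinated in the dark at 28 °C for 48 h. Mean length of 10 roots per plate measured.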

[13] = test system: Brassica rapa subsp. oleifera; assay: Herbicidal activity against Brassica campestris L assessed as inhibition of rape root growth at 10 mg/l root growth incubated for 48 hrs relative to control; assay type: functional; summary of the method: as §4
[14] = test system: Brassica rapa subsp. oleifera; assay: Pre-emergence herbicidal activity against Brassica campestris assessed as reduction in growth at 300g/ha measured after 24 days green house pot method relative to control; assay type: functional; details: 576 h
Amaranthus retroflexus [15] = assay: Pre-emergence herbicidal activity against Amaranthus retroflexus assessed as reduction in growth at 300g/ha measured after 24 days by green house pot method relative to control; assay type: functional; details: 576 h
Echinochloa crus-galli [16] = assay: Pre-emergence herbicidal activity against Echinochloa crus-galli assessed as reduction in growth at 300g/ha measured after 24 days by green house pot method relative to control; assay type: functional; details: 576 h
Digitaria adscendens [17] = assay: Pre-emergence herbicidal activity against Digitaria adscendens assessed as reduction in growth at 300g/ha measured after 24 days by green house pot method relative to control; assay type: functional; details: 576 h
[18] = test system: Brassica rapa subsp. oleifera; assay: Post-emergence herbicidal activity against Brassica campestris assessed as reduction in growth at 300g/ha measured after 24 days by green house pot method relative to control; assay type: functional; details: 576 h
Amaranthus retroflexus [19] = assay: Post-emergence herbicidal activity against Amaranthus retroflexus assessed as reduction in growth at 300g/ha measured after 24 days by green house pot method relative to control; assay type: functional; details: 576 h
Echinochloa crus-galli [20] = assay: Post-emergence herbicidal activity against Echinochloa crus-galli assessed as reduction in growth at 300g/ha measured after 24 days by green house pot method relative to control; assay type: functional; details: 576 h
Digitaria adscendens [21] = assay: Post-emergence herbicidal activity against Digitaria adscendens assessed as reduction in growth at 300g/ha measured after 24 days by based green house pot method relative to control; assay type: functional; details: 576 h
Sclerotinia sclerotiorum = assay: Antifungal activity against Sclerotinia sclerotiorum assessed as reduction in growth at 50 mg/l by mycelium growth rate method relative to control; assay type: functional; summary of the method: as §2
Phytophthora capsici = assay: Antifungal activity against Phytophthora capsici assessed as reduction in growth at 50 mg/l by mycelium growth rate method relative to control; assay type: functional; summary of the method: as §2
[22] = test system: Botryosphaeria berengeriana; assay: Antifungal activity against Physalospora pyricola assessed as reduction in growth at 50 mg/l by mycelium growth rate method relative to control; assay type: functional; summary of the method: as §2
Colletotrichum = assay: Antifungal activity against Colletotrichum (W. anthracnose) assessed as reduction in growth at 50 mg/l by mycelium growth rate method relative to control; assay type: functional; summary of the method: as §2
Fusarium fujikuroi = assay: Antifungal activity against Gibberella fujikuroi assessed as reduction in growth at 50 mg/l by mycelium growth rate method relative to control; assay type: functional; summary of the method: as §2
Ceratobasidium cereale [23] = assay: Antifungal activity against Rhizoctonia cerealis assessed as reduction in growth mycelium growth rate method relative to control; assay type: functional, organism-based
Summary of the method: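 EC50 against R. cerealis derived from mycelium growth-rate inhibition over a concentration series, using a probit fit: Probit = m(log10[I] − log10[EC50]) + 5.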

[24] = test system: Severe acute respiratory syndrome-related coronavirus; assay: Inhibition of SARS coronavirus M protease using AVLQSGFRKK as substrate at 20 uM by FRET assay relative to control
Summary of the method: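 Purified SARS-CoV Mpro assayed by FRET. Protein, compound and substrate were preheated at 37 °C and oscillated. Fluorescence (ex 320/em 405 nm) was read every 5 s for 200 reads.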

Mythimna separata = assay: Insecticidal activity against Mythimna separata assessed as larval mortality at 600 mg/l by leaf-dip method; assay type: functional
Tobacco mosaic virus [25] = assay: Antiviral activity against Tobacco mosaic virus inoculated in Nicotiana tabacum leaves assessed as passivation by measuring local lesion numbers at 500 mg/l pre-incubated with virus for 30 mins followed by inoculation and measured up to 4 days; assay type: functional
Summary of the method: (§5)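 Passivation assay: TMV mixed with an equal volume of compound solution for 30 min, then rubbed onto the left half of N. tabacum L. leaves. The right half received virus mixed with solvent as control. Local lesions counted 3–4 days after inoculation. Compounds tested at 500 or 100 mg/L.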

Tobacco mosaic virus [26] = assay: Antiviral activity against Tobacco mosaic virus inoculated in Nicotiana tabacum leaves assessed as passivation by measuring local lesion numbers at 100 mg/l pre-incubated with virus for 30 mins followed by inoculation and measured up to 4 days; assay type: functional; summary of the method: as §5
[27] = Inhibition of SARS coronavirus M protease using AVLQSGFRKK as substrate by FRET assay; design: species or system Severe acute respiratory syndrome-related coronavirus
Summary of the method: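 Purified SARS-CoV Mpro assayed by FRET. Protein, compound and substrate were preheated at 37 °C and oscillated. Fluorescence (ex 320/em 405 nm) was read every 5 s for 200 reads. IC50 from V0/V = 1+[I]/IC50.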

[28] = Cytotoxicity against HEK293T cells assessed as reduction in cell growth incubated for 48 hrs by MTT assay; assay type: cell-based, HEK-293T; details: human
Summary of the method: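 293T cells in logarithmic phase seeded at 12000 cells/well overnight, then exposed to a range of compound concentrations for 48 h. MTT added for a further 4 h, formazan dissolved in DMSO, and OD570 read. CC50 is the concentration reducing viability by 50%.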

SMILES | MIC (Candida albicans [1]) [µg/mL] | inhibition at 50 µg/mL (Ceratobasidium cereale [2]) [%] | MIC (Candida albicans [3]) [µg/mL] | inhibition (Candida albicans [4]) [%] | inhibition (Candida albicans [5]) [%] | MIC (Candida albicans [6]) [µg/mL] | MIC (Candida albicans [7]) [µg/mL] | MIC (Candida albicans [8]) [µg/mL] | MIC (Candida albicans [9]) [µg/mL] | inhibition (Arabidopsis thaliana [10]) [%] | inhibition (Arabidopsis thaliana [11]) [%] | inhibition (INH) [12] [%] | inhibition (INH) [13] [%] | inhibition at 50 µg/mL (Sclerotinia sclerotiorum) [%] | inhibition at 50 µg/mL (Phytophthora capsici) [%] | inhibition at 50 µg/mL [22] [%] | inhibition at 50 µg/mL (Colletotrichum) [%] | inhibition at 50 µg/mL (Fusarium fujikuroi) [%] | inhibition [24] [%] | further results
COc1cc(OC)nc(Sc2cccc(Cl)c2C(=O)O)n1 [PYRITHIOBAC] | > 100 | 86.9 | > 100 | 20 | 40 | > 100 | > 100 | > 100 | > 100 | 100 | 96 | 97 | 90.2 | 64.8 | 44.7 | 60.3 | 45.3 | 12.6 | 12.2 | inhibition at 300 g/ha [14]: 95.2%; inhibition at 300 g/ha (Amaranthus retroflexus [15]): 96.3%; inhibition at 300 g/ha (Echinochloa crus-galli [16]): 63.4%; inhibition at 300 g/ha (Digitaria adscendens [17]): 63.8%; inhibition at 300 g/ha [18]: 92.3%; inhibition at 300 g/ha (Amaranthus retroflexus [19]): 61.2%; inhibition at 300 g/ha (Echinochloa crus-galli [20]): 59.5%; inhibition at 300 g/ha (Digitaria adscendens [21]): 36.6%; EC50 (Ceratobasidium cereale [23]): 15.4 µg/mL (≈ 47.1 µM)
COc1nc(OC)nc(Sc2ccc(Br)cc2C#N)n1 | > 100 | 66.7 | > 100 | 37.4 | 81.1 | > 100 | > 100 | > 100 | > 100 | 85.5 | 57.3 | 14 | 0 | 19.4 | 8.3 | 70.3 | 21.4 | 30.3 | 100 | mortality at 600 µg/mL (Mythimna separata): 20%; inhibition at 500 µg/mL (Tobacco mosaic virus [25]): 0%; inhibition (Tobacco mosaic virus [26]): inactive; IC50 [27]: 4.54 µM; CC50 at 48 h [28]: 53.5 µM

Source: ChEMBL document CHEMBL4390648, “Chemical synthesis, crystal structure, versatile evaluation of their biological activities and molecular simulations of novel pyrithiobac derivatives” (Eur J Med Chem, 2019)
